The source made the active and inactive calls. The calls are words filed in the database; no cut-off is given here.

The nature of test [1]: Inhibition of bovine liver beta-glucosidase using p-nitrophenyl glycopyranoside preincubated for 5 mins followed by substrate addition measured after 20 mins by visible absorption spectroscopic method. Details: species or system Bos taurus. The gist of the method:
(§1)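 IC50 determined only for compounds giving ≥80% inhibition at 1 mM, read from plots of % inhibition versus inhibitor concentration. p-Nitrophenyl glycopyranoside substrate (10 mM solution) at the enzyme's optimal pH, with 0.01–0.5 units/mL enzyme. 5 min rt preincubation with enzyme, then 20 min at 37 °C. Borate stop (pH 9.8), absorbance at 405 nm. Duplicates averaged.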

Another test concerns the target T1, Beta-galactosidase (Bos taurus, UniProt Q58D55).
T1 sequence (Q58D55 whole entry): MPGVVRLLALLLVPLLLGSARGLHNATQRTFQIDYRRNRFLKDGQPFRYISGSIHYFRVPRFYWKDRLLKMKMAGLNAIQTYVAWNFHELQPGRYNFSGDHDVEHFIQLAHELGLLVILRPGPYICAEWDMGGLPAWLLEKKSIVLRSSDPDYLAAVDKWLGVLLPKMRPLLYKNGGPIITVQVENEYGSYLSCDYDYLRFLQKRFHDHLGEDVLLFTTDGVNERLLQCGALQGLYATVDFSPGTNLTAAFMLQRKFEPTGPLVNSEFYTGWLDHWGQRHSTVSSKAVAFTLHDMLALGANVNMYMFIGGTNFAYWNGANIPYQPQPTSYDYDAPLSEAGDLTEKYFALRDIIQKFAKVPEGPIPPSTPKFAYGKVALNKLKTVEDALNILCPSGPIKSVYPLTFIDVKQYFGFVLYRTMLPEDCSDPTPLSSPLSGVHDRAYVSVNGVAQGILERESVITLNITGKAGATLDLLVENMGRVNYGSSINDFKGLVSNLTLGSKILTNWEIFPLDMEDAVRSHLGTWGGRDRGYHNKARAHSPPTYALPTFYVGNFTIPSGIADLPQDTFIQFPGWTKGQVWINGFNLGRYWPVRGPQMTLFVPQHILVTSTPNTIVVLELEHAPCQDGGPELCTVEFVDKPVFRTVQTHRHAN
The test is described as follows: Inhibition of bovine liver beta-galactosidase using p-nitrophenyl glycopyranoside preincubated for 5 mins followed by substrate addition measured after 20 mins by visible absorption spectroscopic method. A digest of the protocol: as §1

Test [2] addresses Beta-galactosidase (Escherichia coli) (UniProt Q8VNN2). The test is described as follows: Inhibition of Escherichia coli beta-galactosidase at 1 mM using p-nitrophenyl glycopyranoside preincubated for 5 mins followed by substrate addition measured after 20 mins by visible absorption spectroscopic method relative to control. The gist of the method: (§2)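 Test compound at 1 mM in well. Mix: 0.01–0.5 units/mL enzyme plus 10 mM p-nitrophenyl glycopyranoside (aqueous solution), buffered to the enzyme's optimal pH. Enzyme and inhibitor preincubated 5 min at rt. Substrate then added and incubated 20 min at 37 °C. Stopped with sodium borate (pH 9.8). p-Nitrophenolate read at 405 nm. Duplicates averaged.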

Another test deals with Saccharomyces cerevisiae. As to the kind of experiment: Inhibition of yeast alpha glucosidase at 1 mM using p-nitrophenyl glycopyranoside preincubated for 5 mins followed by substrate addition measured after 20 mins by visible absorption spectroscopic method relative to control. The gist of the method:
as §2

The target in test [3] is T2, Lysosomal acid glucosylceramidase (Homo sapiens, UniProt P04062).
T2 sequence (P04062 whole entry): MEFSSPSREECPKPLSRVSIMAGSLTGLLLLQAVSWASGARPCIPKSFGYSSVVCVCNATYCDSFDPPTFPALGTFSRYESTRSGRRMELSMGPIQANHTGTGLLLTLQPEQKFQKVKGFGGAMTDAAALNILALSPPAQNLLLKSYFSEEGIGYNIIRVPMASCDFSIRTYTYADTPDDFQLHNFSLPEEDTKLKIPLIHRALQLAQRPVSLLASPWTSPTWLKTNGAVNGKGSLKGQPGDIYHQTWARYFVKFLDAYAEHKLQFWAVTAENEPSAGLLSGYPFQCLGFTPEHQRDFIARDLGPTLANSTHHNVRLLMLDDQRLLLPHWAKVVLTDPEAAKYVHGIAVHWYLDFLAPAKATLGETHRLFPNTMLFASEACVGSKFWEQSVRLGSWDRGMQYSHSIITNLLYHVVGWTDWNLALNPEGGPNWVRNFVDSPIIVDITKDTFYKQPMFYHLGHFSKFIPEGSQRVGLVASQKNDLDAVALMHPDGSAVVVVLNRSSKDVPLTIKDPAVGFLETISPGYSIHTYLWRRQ
As to the kind of experiment: Inhibition of human lysosomal beta-glucocerebrosidase using 4-methylumbelliferyl-beta-D-glucopyranoside as substrate preincubated for 45 mins followed by substrate addition measured after 30 mins by fluorescence spectroscopic method. A digest of the protocol:
(§3)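 Enzyme in 100 mM McIlvaine buffer pH 5.2 with 0.25% sodium taurocholate and 0.1% Triton X-100, with inhibitor. Preincubated at 0 °C for 45 min, then started with 3 mM 4-methylumbelliferyl glycoside substrate solution and incubated 30 min at 37 °C. Stopped with 400 mM glycine-NaOH pH 10.6. 4-Methylumbelliferone fluorescence read at ex 362/em 450 nm.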

For the next test, the target named is T3, Alpha-galactosidase A (Homo sapiens, UniProt P06280).
T3 sequence (P06280 whole entry): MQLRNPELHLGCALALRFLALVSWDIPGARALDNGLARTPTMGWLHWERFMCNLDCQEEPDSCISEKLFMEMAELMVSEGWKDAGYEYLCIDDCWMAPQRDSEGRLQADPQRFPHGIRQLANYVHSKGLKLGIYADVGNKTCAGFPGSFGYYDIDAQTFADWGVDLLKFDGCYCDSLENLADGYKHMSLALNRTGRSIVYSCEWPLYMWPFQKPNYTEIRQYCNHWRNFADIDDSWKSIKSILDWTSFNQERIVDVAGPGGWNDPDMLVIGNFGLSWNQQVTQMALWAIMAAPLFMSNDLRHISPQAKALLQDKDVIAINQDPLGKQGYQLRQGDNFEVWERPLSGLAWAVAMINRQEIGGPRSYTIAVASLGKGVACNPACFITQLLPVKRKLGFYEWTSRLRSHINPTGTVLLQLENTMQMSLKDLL
The test is described as follows: Inhibition of human lysosomal alpha-galactosidase A using 4-methylumbelliferyl-alpha-D-galactopyranoside as substrate preincubated for 45 mins followed by substrate addition measured after 30 mins by fluorescence spectroscopic method. The gist of the method:
as §3

In another test the test system is Oryza sativa. As to the kind of experiment: Inhibition of rice alpha-glucosidase at 1 mM using p-nitrophenyl glycopyranoside preincubated for 5 mins followed by substrate addition measured after 20 mins by visible absorption spectroscopic method relative to control. The gist of the method:
as §2

The subject of another test is Prunus dulcis. The test is described as follows: Inhibition of almond beta-glucosidase at 10 uM using p-nitrophenyl glycopyranoside preincubated for 5 mins followed by substrate addition measured after 20 mins by visible absorption spectroscopic method relative to control. The gist of the method:
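Crude click-reaction products screened in situ. Azide (final 15 mM) was reacted with each alkyne using sodium ascorbate/CuSO4 in tBuOH–H2O for 24 h at rt, then diluted with water. Tested at 10 μM per well, assuming quantitative conversion, against almond β-glucosidase at pH 5, 37 °C. p-Nitrophenyl glycoside read-out at 405 nm.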

The species entered for the next test is Bos taurus. The test is described as follows: Inhibition of bovine liver beta-glucosidase at 1 mM using p-nitrophenyl glycopyranoside preincubated for 5 mins followed by substrate addition measured after 20 mins by visible absorption spectroscopic method relative to control. A digest of the protocol: as §2
Test [4] deals with T4, Alpha-galactosidase A (Homo sapiens) (UniProt P06280).
T4 sequence (whole entry): T3 sequence (P06280 whole entry)
As to the kind of experiment: Inhibition of human lysosomal alpha-galactosidase A at 1 mM using 4-methylumbelliferyl-alpha-D-galactopyranoside as substrate preincubated for 45 mins followed by substrate addition measured after 30 mins by fluorescence spectroscopic method relative to control. A digest of the protocol: as §3

Sequence of Beta-galactosidase (Escherichia coli) (Q8VNN2 whole entry, looked up): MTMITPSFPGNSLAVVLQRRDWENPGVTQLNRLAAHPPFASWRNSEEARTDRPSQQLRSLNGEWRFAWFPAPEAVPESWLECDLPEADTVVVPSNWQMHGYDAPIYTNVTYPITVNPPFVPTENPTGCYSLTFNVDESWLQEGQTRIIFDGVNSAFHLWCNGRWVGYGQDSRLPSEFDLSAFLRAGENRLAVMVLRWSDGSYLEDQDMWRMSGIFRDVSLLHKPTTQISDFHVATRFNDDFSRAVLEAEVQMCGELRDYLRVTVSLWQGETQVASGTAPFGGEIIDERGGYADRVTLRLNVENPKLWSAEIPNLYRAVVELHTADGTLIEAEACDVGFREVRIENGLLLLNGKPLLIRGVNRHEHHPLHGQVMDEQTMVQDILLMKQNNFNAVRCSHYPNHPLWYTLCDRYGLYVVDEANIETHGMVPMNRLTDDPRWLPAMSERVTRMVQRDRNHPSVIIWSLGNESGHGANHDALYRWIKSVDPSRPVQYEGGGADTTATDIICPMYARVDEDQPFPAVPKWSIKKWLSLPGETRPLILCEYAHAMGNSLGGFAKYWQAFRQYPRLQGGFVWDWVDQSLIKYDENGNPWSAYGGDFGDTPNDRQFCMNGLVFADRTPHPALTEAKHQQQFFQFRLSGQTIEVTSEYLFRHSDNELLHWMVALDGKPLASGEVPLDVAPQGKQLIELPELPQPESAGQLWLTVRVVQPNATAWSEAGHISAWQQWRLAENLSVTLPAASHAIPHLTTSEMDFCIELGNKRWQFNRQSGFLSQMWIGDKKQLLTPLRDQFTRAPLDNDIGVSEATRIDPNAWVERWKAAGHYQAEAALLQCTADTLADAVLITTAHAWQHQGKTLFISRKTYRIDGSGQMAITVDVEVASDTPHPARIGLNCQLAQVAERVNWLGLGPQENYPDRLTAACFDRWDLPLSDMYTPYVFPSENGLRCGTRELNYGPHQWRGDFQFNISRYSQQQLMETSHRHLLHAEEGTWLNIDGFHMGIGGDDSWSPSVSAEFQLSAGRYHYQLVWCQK

Take `O[C@@H]1[C@H](O)CN[C@@H]1Cn1cc(-c2ccccc2)nn1`: the IC50 in test [1] came to 240 µM; at Beta-galactosidase it was 173 µM; in test [3], 28 µM; on Alpha-galactosidase A, 171 µM. Besides, the inhibition result (in test [2]; with Saccharomyces cerevisiae; in the test on Oryza sativa) was “inactive” throughout.
As for `O[C@@H]1[C@H](O)CN[C@H]1Cn1cc(-c2ccccc2)nn1`, the inhibition with Prunus dulcis was 72%; in the test filed under Bos taurus, less than 50%; in test [4], less than 50%. Moreover, the IC50 against Beta-galactosidase was found to be 458 µM; in [3], 11 µM. Besides, the inhibition entry (in test [2]; in the test with Saccharomyces cerevisiae; with Oryza sativa) was “inactive” in each case.

Values taken from ChEMBL document CHEMBL4190262, “Tuning of β-glucosidase and α-galactosidase inhibition by generation and in situ screening of a library of pyrrolidine-triazole hybrid molecules” (Eur J Med Chem, 2017).
